Reference: ChEMBL document CHEMBL2429803, “Animal toxicity of hairpin pyrrole-imidazole polyamides varies with the turn unit” (J Med Chem, 2013)
Each block holds one compound with its values, some of them ahead of it.

Experiments:
Mus musculus [1] = assay: Toxicity in C57BL/6J mouse assessed as mild multifocal hepatocellular necrosis and apoptosis in liver at 1 mg/kg, sc administered every 3 days for a cycle of 3 injections measured 2 days post last injection; assay type: organism-based; parameters: dose 1 mg/kg, route subcutaneous; details: in vivo, 48 h
In short: (§1)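 Male C57BL/6J mice, 8 weeks old, given 1 mg/kg sc every 3 days for three injections and sacrificed 2 days after the last one. Two mice per group fixed in 10% formalin. A veterinary pathologist, blinded, examined cecum, duodenum, heart, ileum, kidney, liver, lung, pancreas, spleen and stomach. Lesions graded mild, moderate or severe.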

[2] = Metabolic stability in mouse liver microsomes after 1 hr by LC/MS/MS analysis; assay type: ADME, Microsome; details: read-out: Stability
In short: (§2)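 Compound incubated at 37 °C for 60 min with 1 mg/mL human or mouse liver microsomes in 100 mM KH2PO4, 3 mM MgCl2, pH 7.4, with 2 mM NADPH or without it. Stopped with ice-cold methanol, then precipitate removed. Analyzed by LC/MS/MS as % remaining versus time zero. Duplicates.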

Mus musculus [3] = assay: Toxicity in C57BL/6J mouse assessed as epithelial necrosis and apoptosis in kidney at 1 mg/kg, sc administered every 3 days for a cycle of 3 injections measured 2 days post last injection; assay type: organism-based; parameters: dose 1 mg/kg, route subcutaneous; details: in vivo, 48 h; in short: as §1
Mus musculus [4] = assay: Acute toxicity in C57BL/6J mouse assessed as lesions in lungs at 1 to 10 mg/kg, sc after 9 days; assay type: organism-based; parameters: dose 1-10 mg/kg, route subcutaneous; details: in vivo, 216 h
In short: (§3)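 Male C57BL/6J mice, 8 weeks old, received a single sc dose (1, 3 or 10 mg/kg in 25% DMSO/saline, n = 4 per group) and were sacrificed after 9 days. Two representative animals per group were fixed in 10% formalin. Cecum, duodenum, heart, ileum, kidney, liver, lung, pancreas, spleen and stomach were examined blind by a veterinary pathologist and lesions graded mild, moderate or severe.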

Mus musculus [5] = assay: Acute toxicity in C57BL/6J mouse assessed as moderate atypical tubular regeneration in kidney at 3 mg/kg, sc after 9 days; assay type: organism-based; parameters: dose 3 mg/kg, route subcutaneous; details: in vivo, 216 h; in short: as §3
Mus musculus [6] = assay: Acute toxicity in C57BL/6J mouse assessed as acute morbidity at 10 mg/kg, sc after 9 days; assay type: organism-based; parameters: dose 10 mg/kg, route subcutaneous; details: in vivo, 216 h
In short: (§4)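 Male C57BL/6J mice, 8 weeks old, were acclimated 3 days and then given a single sc injection of 1, 3 or 10 mg/kg in 25% DMSO/saline vehicle (up to 200 μL), n = 4 per group. Weight, behaviour and appearance were monitored daily for 9 days before sacrifice. The humane end point was visible duress or weight loss over 15% of the original.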

Mus musculus [7] = assay: Toxicity in C57BL/6J mouse assessed as karyomegaly in kidney at 1 mg/kg, sc administered every 3 days for a cycle of 3 injections measured 2 days post last injection; assay type: organism-based; parameters: dose 1 mg/kg, route subcutaneous; details: in vivo, 48 h; in short: as §1
Mus musculus [8] = assay: Toxicity in C57BL/6J mouse assessed as mild tubular attenuation in kidney at 1 mg/kg, sc administered every 3 days for a cycle of 3 injections measured 2 days post last injection; assay type: organism-based; parameters: dose 1 mg/kg, route subcutaneous; details: in vivo, 48 h; in short: as §1
Mus musculus [9] = assay: Acute toxicity in C57BL/6J mouse assessed as diffuse hepatocellular necrosis and apoptosis at 10 mg/kg, sc after 9 days; assay type: organism-based; parameters: dose 10 mg/kg, route subcutaneous; details: in vivo, 216 h; in short: as §3
Mus musculus [10] = assay: Acute toxicity in C57BL/6J mouse assessed as lesions in stomach at 1 to 10 mg/kg, sc after 9 days; assay type: organism-based; parameters: dose 1-10 mg/kg, route subcutaneous; details: in vivo, 216 h; in short: as §3
Mus musculus [11] = assay: Acute toxicity in C57BL/6J mouse assessed as lesions in pancreas at 1 to 10 mg/kg, sc after 9 days; assay type: organism-based; parameters: dose 1-10 mg/kg, route subcutaneous; details: in vivo, 216 h; in short: as §3
Mus musculus [12] = assay: Acute toxicity in C57BL/6J mouse assessed as mild lymphoid apoptosis in white pulp of spleen at 10 mg/kg, sc after 9 days; assay type: organism-based; parameters: dose 10 mg/kg, route subcutaneous; details: in vivo, 216 h; in short: as §3
Mus musculus [13] = assay: Acute toxicity in C57BL/6J mouse assessed as tubular epithelial necrosis and apoptosis in kidney at 3 mg/kg, sc after 9 days; assay type: organism-based; parameters: dose 3 mg/kg, route subcutaneous; details: in vivo, 216 h; in short: as §3
[14] = Metabolic stability in human liver microsomes after 1 hr by LC/MS/MS analysis in presence of NADPH; assay type: ADME, Microsome; details: read-out: Stability; in short: as §2
Mus musculus [15] = assay: Acute toxicity in C57BL/6J mouse assessed as diffuse hepatocellular necrosis and apoptosis at 10 mg/kg, sc after 9 days; details: in vivo, 216 h
Mus musculus [16] = assay: Acute toxicity in C57BL/6J mouse assessed as lesions in GI tract at 1 to 10 mg/kg, sc after 9 days; assay type: organism-based, Gastrointestinal tract; parameters: dose 1-10 mg/kg, route subcutaneous; details: in vivo, 216 h; in short: as §3
Mus musculus [17] = assay: Toxicity in C57BL/6J mouse assessed as weight loss at 1 mg/kg, sc administered every 3 days for a cycle of 3 injections; assay type: organism-based; parameters: dose 1 mg/kg, route subcutaneous; details: in vivo, 72 h
In short: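 8-week-old male C57BL/6J mice, acclimated 3 days, groups of three, dosed sc in 25% DMSO/saline vehicle once every 3 days, sacrificed 2 days after the last injection. Body weight recorded on injection days and at end point; humane end point set at visible duress or >15% loss of original body weight.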

Mus musculus [18] = assay: Toxicity in C57BL/6J mouse assessed as morbidity at 1 mg/kg, sc administered every 3 days for a cycle of 3 injections; assay type: organism-based; parameters: dose 1 mg/kg, route subcutaneous; details: in vivo, 72 h
In short: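 Male C57BL/6J mice, 3 per group, given 1 mg/kg sc every 3 days. Weight recorded on injection days. Watched for signs of duress. Humane end point was visible duress or weight loss over 15% of starting body weight.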

Mus musculus [19] = assay: Acute toxicity in C57BL/6J mouse assessed as weight loss at 10 mg/kg, sc after 9 days; assay type: organism-based; parameters: dose 10 mg/kg, route subcutaneous; details: in vivo, 216 h; in short: as §4
Mus musculus [20] = assay: Acute toxicity in C57BL/6J mouse assessed as lesions in heart at 1 to 10 mg/kg, sc after 9 days; assay type: organism-based; parameters: dose 1-10 mg/kg, route subcutaneous; details: in vivo, 216 h; in short: as §3
[21] = Metabolic stability in mouse liver microsomes after 1 hr by LC/MS/MS analysis in presence of NADPH; assay type: ADME, Microsome; details: read-out: Stability; in short: as §2
[22] = Metabolic stability in human liver microsomes after 1 hr by LC/MS/MS analysis; assay type: ADME, Microsome; details: read-out: Stability; in short: as §2
[23] = Drug uptake in nucleus of C57BL/6J mouse liver at 3 mg/kg, sc after 24 hrs by confocal microscopic analysis; assay type: ADME, organism-based; parameters: dose 3 mg/kg, route subcutaneous; details: in vivo
In short: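 Male C57BL/6J mice, 2 per group, injected with 50 nmol (~3 mg/kg) of fluorescein-conjugated polyamide and sacrificed 24 h later. Liver fixed in 10% formalin for 48 h, cryoprotected in 15% then 30% sucrose, and frozen. Nuclear fluorescence assessed by confocal microscopy in 10 μm sections.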

[24] = Drug uptake in human LNCAP cell nucleus at 2 uM after 24 hrs by confocal microscopic analysis; assay type: ADME, cell-based
In short: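 LNCaP cells incubated 24 h with 2 μM of the fluorescein-conjugated polyamide. Nuclear localization imaged by confocal microscopy.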

SMILES: CN(CCCNC(=O)c1cccc(C(=O)O)c1)CCCNC(=O)c1cc(NC(=O)c2cc(NC(=O)c3cc(NC(=O)c4nc(NC(=O)C[C@@H](N)CNC(=O)c5cc(NC(=O)c6cc(NC(=O)c7cc(NC(=O)c8nccn8C)cn7C)cn6C)cn5C)cn4C)cn3C)cn2C)cn1C
Activity (Mus musculus [1]): Toxic | remaining at 1 h [2]: > 90% | Activity (Mus musculus [3]): Toxic | Activity (Mus musculus [4]): Non-toxic | Activity (Mus musculus [5]): Toxic | Activity (Mus musculus [6]): Toxic | Activity (Mus musculus [7]): Toxic | Activity (Mus musculus [8]): Toxic | Activity (Mus musculus [9]): Toxic | Activity (Mus musculus [10]): Non-toxic | Activity (Mus musculus [11]): Non-toxic | Activity (Mus musculus [12]): Toxic | Activity (Mus musculus [13]): Toxic | remaining at 1 h [14]: > 90% | Activity (Mus musculus [15]): Toxic | Activity (Mus musculus [16]): Non-toxic | Activity (Mus musculus [17]): Non-toxic | Activity (Mus musculus [18]): Non-toxic | Activity (Mus musculus [19]): Toxic | Activity (Mus musculus [20]): Non-toxic | remaining at 1 h [21]: > 90% | remaining at 1 h [22]: > 90%

Drug uptake [23]: Active
SMILES: CC(=O)N[C@@H](CNC(=O)c1cc(NC(=O)c2cc(NC(=O)c3cc(NC(=O)c4nccn4C)cn3C)cn2C)cn1C)CC(=O)Nc1cn(C)c(C(=O)Nc2cc(C(=O)Nc3cc(C(=O)Nc4cc(C(=O)NCCCN(C)CCCNC(=S)Nc5ccc(-c6c7ccc(=O)cc-7oc7cc(O)ccc67)c(C(=O)O)c5)n(C)c4)n(C)c3)n(C)c2)n1

Drug uptake [24]: Active
SMILES: CN(CCCNC(=O)c1cc(NC(=O)c2cc(NC(=O)c3cc(NC(=O)c4nc(NC(=O)[C@H](N)CCNC(=O)c5cc(NC(=O)c6cc(NC(=O)c7cc(NC(=O)c8nccn8C)cn7C)cn6C)cn5C)cn4C)cn3C)cn2C)cn1C)CCCNC(=S)Nc1ccc(-c2c3ccc(=O)cc-3oc3cc(O)ccc23)c(C(=O)O)c1
